The results in this text go back to ChEMBL document CHEMBL1138251, “Synthesis and evaluation of antiparasitic activities of new 4-[5-(4-phenoxyphenyl)-2H-pyrazol-3-yl]morpholine derivatives” (J Med Chem, 2007).

Each structure is given as a SMILES string.

The subject of assay [1] is Trypanosoma brucei rhodesiense. As to the kind of experiment: Antiparasitic activity against Trypanosoma brucei rhodesiense STIB900 in blood. It counts as functional, organism-based. In outline:
(§1)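 Microplate assay at pH 7.4. Organisms: L. donovani MHOM-ET-67/L82, T. b. rhodesiense STIB900, T. cruzi Tulahuen C4. Cytotoxicity used rat skeletal myoblast L-6 cells. Compounds were tested in duplicate at […], and actives were retested in duplicate down to 3.5 nM. IC50 was taken from sigmoidal inhibition curves. Reference standards: miltefosine (L. donovani), melarsoprol (T. b. rhodesiense), benznidazole (T. cruzi), podophyllotoxin (L-6).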

Assay [2] deals with Trypanosoma brucei rhodesiense. As to the kind of experiment: Antiparasitic activity against Trypanosoma brucei rhodesiense STIB900 in procyclic stage. It counts as functional, organism-based.
Assay [3] concerns Leishmania donovani. As to the kind of experiment: Antiparasitic activity against Leishmania donovani MHOM-ET-67/L82 in amastigotes stage. The class given is functional, organism-based. In outline: as §1
Assay [4] relates to L6. As to the kind of experiment: Cytotoxicity against rat L6 cells. It counts as cell-based.
Assay [5] relates to Trypanosoma cruzi. As to the kind of experiment: Antiparasitic activity against Trypanosoma cruzi Tulahuen C4 in amastigotes stage.
Assay [6] concerns Plasmodium falciparum. As to the kind of experiment: Antiparasitic activity against chloroquine, pyrimethamine-resistant Plasmodium falciparum K1 erythrocyte stage.

Take `CSC(=CC(=O)c1ccc(Oc2ccccc2)cc1)SC`: the half-maximal inhibitory concentration (IC50) – broadly, the concentration at which inhibition is half-maximal – in assay [1] was 51.4 µM; in assay [2] it was 16.6 µM; in assay [3] it was 9.7 µM; in assay [4], 34.5 µM; in assay [5], 24.4 µM; in assay [6] it was more than 15 µM.

`O=[N+]([O-])c1ccc(-n2nc(-c3ccc(Oc4ccccc4)cc3)cc2N2CCOCC2)cc1`: the half-inhibitory concentration (IC50) in assay [1] is 28.8 µM; in assay [2] it was more than 203 µM; in assay [3], 4.8 µM; in assay [4], more than 203 µM; in assay [5], more than 67 µM; in assay [6], 3.7 µM.

On to `CSC(=CC(=O)c1ccc([N+](=O)[O-])cc1)SC`, for which the IC50 in assay [1] was 224 µM; in assay [2] it was more than 334 µM; in assay [3], 20.2 µM; in assay [4] it was 40.5 µM; in assay [5], 54.6 µM; in assay [6], more than 18 µM.

In turn, `CCCCCCCCCCCCCCCCOP(=O)([O-])OCC[N+](C)(C)C` [MILTEFOSINE] yielded an IC50 in assay [3] of 0.26 µM.

In the case of `CC(C)(C)OC(=O)N1CCN(c2cc(-c3ccc(Oc4ccccc4)cc3)n[nH]2)CC1`, the IC50 in assay [1] came out at 2.9 µM; in assay [2], 17.6 µM; in assay [3], 2.3 µM; in assay [4], 30 µM; in assay [5], 12.8 µM; in assay [6], 8.1 µM.

With `c1ccc(Oc2ccc(-c3cc(N4CCOCC4)on3)cc2)cc1`, the IC50 in assay [1] was found to be 5.9 µM; in assay [2], 75.2 µM; in assay [3], 12.7 µM; in assay [4] it was 172 µM; in assay [5], 46.5 µM; in assay [6] it was 10.5 µM.

With `O=C(CC(=O)c1ccc(Oc2ccccc2)cc1)CN1CCOCC1`, the IC50 is 18.9 µM in assay [1]; 1 µM in assay [2]; 5.2 µM in assay [3]; 112 µM in assay [4]; 20.6 µM in assay [5]; more than 15 µM in assay [6].

On to `CCc1ccc(-c2cc(C3CCOCC3)[nH]n2)cc1`, for which the 50% inhibitory concentration (IC50) in assay [1] is 28.6 µM; in assay [2], 7.8 µM; in assay [3], 15.1 µM; in assay [4], 165 µM; in assay [5], 114 µM; in assay [6] it was more than 19 µM.

With `O=[N+]([O-])c1ccc(Oc2ccc(-c3cc(N4CCOCC4)[nH]n3)cc2)cc1`, the IC50 in assay [1] is 4.4 µM; in assay [2] it was 93.4 µM; in assay [3] it was 22.3 µM; in assay [4] it was more than 245 µM; in assay [5], more than 81 µM; in assay [6], more than 13 µM.

In turn, `O=C(Cn1ccnc1[N+](=O)[O-])NCc1ccccc1` [BENZNIDAZOLE] gave an IC50 in assay [5] of 2.13 µM.

As for `Nc1ccc(-n2nc(-c3ccc(Oc4ccccc4)cc3)cc2N2CCOCC2)cc1`, the IC50 in assay [1] was 10.3 µM; in assay [2], 61.7 µM; in assay [3] it was 10.5 µM; in assay [4], 61.6 µM; in assay [5], 22 µM; in assay [6] it was 6.5 µM.

In the case of `c1ccc(Oc2ccc(-c3cc(N4CCNCC4)[nH]n3)cc2)cc1`, the IC50 was determined as 1.1 µM in assay [1]; 4.7 µM in assay [2]; 25.8 µM in assay [3]; 18 µM in assay [4]; 9.5 µM in assay [5]; 6.6 µM in assay [6].

As to `Nc1nc(N)nc(Nc2ccc([As]3SCC(CO)S3)cc2)n1` (stereo unspecified) [MELARSOPROL], the concentration for half-maximal inhibition (IC50) in assay [1] stood at 0.01 µM; in assay [2], 0.13 µM.

With `CCc1ccc(C(=O)CC(=O)C2CCOCC2)cc1`, the IC50 in assay [1] is 20.9 µM; in assay [2], 3.4 µM; in assay [3], 9.8 µM; in assay [4], 202 µM; in assay [5], 54.9 µM; in assay [6], more than 19 µM.

With `c1ccc(Oc2ccc(-c3cc(C4CCOCC4)[nH]n3)cc2)cc1`, the IC50 in assay [1] was 3.2 µM; in assay [2] it was 43 µM; in assay [3], 6.4 µM; in assay [4] it was 89.6 µM; in assay [5] it was 59 µM; in assay [6], more than 15 µM.

For `Nc1ccc(Oc2ccc(-c3cc(N4CCOCC4)[nH]n3)cc2)cc1`, the IC50 in assay [1] is 17.7 µM; in assay [2], more than 267 µM; in assay [3] it was 20.3 µM; in assay [4], more than 267 µM; in assay [5], more than 89 µM; in assay [6], more than 14 µM.

Consider `CSC(=CC(=O)c1ccc(Oc2ccc([N+](=O)[O-])cc2)cc1)SC`, for which the IC50 was 45.9 µM in assay [1]; more than 249 µM in assay [2]; 5.7 µM in assay [3]; 156 µM in assay [4]; more than 83 µM in assay [5]; more than 13 µM in assay [6].

For the molecule `c1ccc(Oc2ccc(-c3cc(N4CCOCC4)[nH]n3)cc2)cc1`, the IC50 in assay [1] was 1 µM; in assay [2] it was 40.7 µM; in assay [3] it was 8 µM; in assay [4], 61.6 µM; in assay [5] it was 52 µM; in assay [6], more than 15 µM.

In the case of `O=C(CC(=O)C1CCOCC1)c1ccc(Oc2ccccc2)cc1`, the IC50 in assay [1] is 25.8 µM; in assay [2], 1.8 µM; in assay [3], 4.6 µM; in assay [4], 231 µM; in assay [5], 54.6 µM; in assay [6], more than 15 µM.

With `c1ccc(Oc2ccc(-c3cc(CN4CCOCC4)[nH]n3)cc2)cc1`, the IC50 in assay [1] is 4.1 µM; in assay [2], 54.9 µM; in assay [3], 15.6 µM; in assay [4] it was 150 µM; in assay [5], 45.3 µM; in assay [6], more than 14 µM.
